Measurements taken from ChEMBL document CHEMBL1799945, “Glucosyloxybenzyl eucomate derivatives from Vanda teres stimulate HaCaT cytochrome c oxidase” (J Nat Prod, 2011).
Calls of active or inactive are those of the source. No cut-off for these calls is given here.

How the values were obtained:
HaCaT [1] = assay: Induction of mitochondrial biogenesis in human HaCaT cells assessed as mitochondrial 16S rRNA level by qPCR; type: functional, cell-based
Outline: (§1)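 HaCaT cells were treated as for the oxidase assay, but for 48 h. Lysis in Tris 10 mM/EDTA 1 mM/NaOAc 0.3 M/SDS 1%, then phenol DNA extraction. SYBR Green qPCR ran 45 cycles at 60 °C with calibration curves from serial DNA dilutions. Mitochondrial 16S or cox2 DNA was quantified relative to nuclear ucp-2 DNA and normalized to untreated cells; biogenesis was taken as a ratio >1. n=3, mean ± SD, paired t test.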

HaCaT [2] = assay: Induction of mitochondrial biogenesis in human HaCaT cells assessed as ratio of mitochondrial COX2 to UCP2 gene quantity at 1.75 to 7 uM by qPCR; type: functional, cell-based; outline: as §1
HaCaT [3] = assay: Activation of mitochondrial cytochrome C oxidase in human HaCaT lysate using equine cardiac cytochrome C substrate by spectrophotometry relative to resveratrol
HaCaT [4] = assay: Activation of mitochondrial cytochrome C oxidase in human HaCaT lysate at 0.81 uM using equine cardiac cytochrome C substrate by spectrophotometry
Outline: (§2)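 Lysis in HEPES buffer (20 mM HEPES, 0.1% Triton, 1 mM EDTA). Lysates were Bradford-adjusted to 2 mg/mL. v0 was taken without substrate, then 50 μM reduced cytochrome c was added. Loss was read at 550 nm over 90 s. Slopes gave U/μg. Activity was expressed as % of the DMSO 0.1% control; n=3, mean ± SD, paired t test.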

HaCaT [5] = assay: Activation of mitochondrial cytochrome C oxidase in human HaCaT lysate at 50 uM using equine cardiac cytochrome C substrate by spectrophotometry; outline: as §2
HaCaT [6] = assay: Activation of mitochondrial cytochrome C oxidase in human HaCaT lysate at 0.87 to 7 uM using equine cardiac cytochrome C substrate by spectrophotometry; outline: as §2

| SMILES | fold change (FC) (HaCaT [3]) | Activity (HaCaT [4]) | Activity (HaCaT [5]) [%] | Activity (HaCaT [6]) | Activity (HaCaT [1]) | Activity (HaCaT [2]) |
| --- | --- | --- | --- | --- | --- | --- |
| Oc1ccc(/C=C/c2cc(O)cc(O)c2)cc1 | – | – | 138 | – | – | – |
| O=C(C[C@](O)(Cc1ccc(O)cc1)C(=O)O)OCc1ccc(O[C@@H]2O[C@H](CO)[C@@H](O)[C@H](O)[C@H]2O)cc1 | – | – | – | inactive | inactive | inactive |
| O=C(/C=C/c1ccccc1)O[C@@H]1[C@@H](O)[C@H](O[C@@](CC(=O)OCc2ccc(O[C@@H]3O[C@H](CO)[C@@H](O)[C@H](O)[C@H]3O)cc2)(Cc2ccc(O)cc2)C(=O)OCc2ccc(O[C@@H]3O[C@H](CO)[C@@H](O)[C@H](O)[C@H]3O)cc2)O[C@H](CO)[C@H]1O | – | – | – | inactive | – | – |

The next lines start with results.

| fold change (FC) (HaCaT [3]) | Activity (HaCaT [4]) | Activity (HaCaT [5]) [%] | Activity (HaCaT [6]) | SMILES | Activity (HaCaT [1]) | Activity (HaCaT [2]) |
| --- | --- | --- | --- | --- | --- | --- |
| 60 | Active | – | – | O=C(O)C[C@](O)(Cc1ccc(O)cc1)C(=O)O | inactive | inactive |
| 60 | Active | – | 158% | O=C(C[C@](O)(Cc1ccc(O)cc1)C(=O)OCc1ccc(O[C@@H]2O[C@H](CO)[C@@H](O)[C@H](O)[C@H]2O)cc1)OCc1ccc(O[C@@H]2O[C@H](CO)[C@@H](O)[C@H](O)[C@H]2O)cc1 | inactive | inactive |
